Measurements from different studies.
Protocols differ between the studies behind these lines.
Organism: Mycolicibacterium smegmatis
Effect on: microbial growth

Structure (SMILES) | test | system | setting | MIC
COc1ccc(-c2c[nH]c(N)n2)cc1 | – | ATCC700084 MC^2155 | 48 h | 200 µM
Cc1ccc(Nc2nc(-c3cc(C(=O)Nc4cccc(C)n4)no3)cs2)cc1 | – | MC2155 | – | > 64 µg/mL
C[C@H]1c2cccc(O)c2C(=O)C2=C(O)[C@]3(O)C(=O)C(C(N)=O)=C(O)[C@@H](N(C)C)[C@@H]3[C@@H](O)[C@@H]21 | resazurin | MC^2155 | 24 h | 0.11 µg/mL
NC[C@@H]1O[C@H](O[C@H]2[C@@H](O)[C@H](O[C@@H]3[C@@H](O)[C@H](N)C[C@H](N)[C@H]3O[C@H]3O[C@H](CO)[C@@H](O)[C@H](O)[C@H]3N)O[C@@H]2CO)[C@H](N)[C@@H](O)[C@@H]1O | broth dilution | – | 72 h | 1 µg/mL
NCC[C@H](O)C(=O)N[C@@H]1C[C@H](N)[C@@H](O[C@H]2O[C@H](CN)[C@@H](O)[C@H](O)[C@H]2O)[C@H](O)[C@H]1O[C@H]1O[C@H](CO)[C@@H](O)[C@H](N)[C@H]1O | broth dilution | MC2155 | – | ≤ 0.5 µg/mL
CCCCCC[C@H](CN1CCC(COc2cccc(C(=NOC)c3ccc(Cl)cc3)c2)CC1)OC(N)=O | agar dilution | – | – | 6.5 µg/mL
O=C(Nc1ccccc1)c1cc(-c2csc(Nc3ccc(Cl)cc3)n2)on1 | – | MC2155 | – | > 64 µg/mL
C/C(=N\NC(=N)N)c1ccc(-c2ccc(/C(C)=N/Nc3ccccc3Cl)cc2)cc1.Cl | – | MC2155 | – | 213 µg/mL
CO[C@H]1/C=C/O[C@@]2(C)Oc3c(C)c(O)c4c(O)c(c(/C=N/N5CCN(C)CC5)c(O)c4c3C2=O)NC(=O)/C(C)=C\C=C\[C@H](C)[C@H](O)[C@@H](C)[C@@H](O)[C@@H](C)[C@H](OC(C)=O)[C@@H]1C | broth dilution | ATCC700084 MC^2155 | – | 8 µg/mL
CO/N=C(\C(=O)N[C@@H]1C(=O)N2C(C(=O)O)=C(COC(C)=O)CS[C@H]12)c1csc(N)n1 | resazurin | MC^2155 | 24 h | 75 µg/mL
CCCCc1ccc(-c2c[nH]c(N)n2)cc1 | – | ATCC700084 MC^2155 | 48 h | 150 µM
CC[C@H]1OC(=O)[C@H](C)[C@@H](O[C@H]2C[C@@](C)(OC)[C@@H](O)[C@H](C)O2)[C@H](C)[C@@H](O[C@@H]2O[C@H](C)C[C@H](N(C)C)[C@H]2O)[C@](C)(OC)C[C@@H](C)C(=O)[C@H](C)[C@@H](O)[C@]1(C)O | resazurin | MC^2155 | 24 h | 0.36 µg/mL
NNC(=O)c1ccncc1 | broth dilution | ATCC700084 MC^2155 | – | 32 µg/mL
C[C@@H](O)[C@H]1C(=O)N2C(C(=O)O)=C(SCCN=CN)C[C@H]12 | resazurin | MC^2155 | 24 h | 2.3 µg/mL
Cc1ccc(Nc2nc(-c3cc(C(=O)Nc4ccccn4)no3)cs2)cc1 | – | MC2155 | – | > 64 µg/mL
CCCCCCCCCCC[C@@H](C[C@@H]1OC(=O)[C@H]1CCCCCC)OC(=O)[C@H](CC(C)C)NC=O | resazurin | MC^2155 | – | 48 µg/mL
CCOCCOc1ccc(-c2c[nH]c(N)n2)cc1 | – | ATCC700084 MC^2155 | 48 h | > 200 µM
